Reference: ChEMBL document CHEMBL2417373, “Substituted tetrahydroisoquinolines as selective antagonists for the orexin 1 receptor” (J Med Chem, 2013)
Activity calls are given as the source filed them. No cut-off for these calls is given here.

Experiments:
Homo sapiens = species on record: Homo sapiens; experiment: Selectivity ratio of Ke for OX2 receptor (unknown origin) to Ke for OX1 receptor (unknown origin)
[1] = target: T1, Orexin receptor type 2 (Homo sapiens) (UniProt O43614); experiment: Antagonist activity at OX2 receptor (unknown origin) expressed in RD-HGA16 cells assessed as inhibition orexin A-induced calcium mobilization by fluorescence assay; assay type: functional, cell-based
T1 sequence (whole entry): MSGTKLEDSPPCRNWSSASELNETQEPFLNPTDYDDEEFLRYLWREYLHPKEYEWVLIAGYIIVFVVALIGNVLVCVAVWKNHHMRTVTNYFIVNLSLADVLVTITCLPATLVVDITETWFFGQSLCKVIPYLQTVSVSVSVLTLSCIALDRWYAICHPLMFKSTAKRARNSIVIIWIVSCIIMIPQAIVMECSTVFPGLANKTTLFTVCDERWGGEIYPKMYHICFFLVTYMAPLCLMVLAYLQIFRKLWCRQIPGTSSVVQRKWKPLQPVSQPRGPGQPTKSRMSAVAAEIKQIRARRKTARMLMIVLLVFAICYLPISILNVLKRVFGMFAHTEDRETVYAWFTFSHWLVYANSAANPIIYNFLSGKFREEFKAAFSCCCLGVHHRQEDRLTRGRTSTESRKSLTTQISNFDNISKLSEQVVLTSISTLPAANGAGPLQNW

[2] = target: T2, Orexin/Hypocretin receptor type 1 (Homo sapiens) (UniProt O43613); experiment: Antagonist activity at OX1 receptor (unknown origin) expressed in RD-HGA16 cells assessed as inhibition orexin A-induced calcium mobilization by fluorescence assay; assay type: functional, cell-based
T2 sequence (whole entry): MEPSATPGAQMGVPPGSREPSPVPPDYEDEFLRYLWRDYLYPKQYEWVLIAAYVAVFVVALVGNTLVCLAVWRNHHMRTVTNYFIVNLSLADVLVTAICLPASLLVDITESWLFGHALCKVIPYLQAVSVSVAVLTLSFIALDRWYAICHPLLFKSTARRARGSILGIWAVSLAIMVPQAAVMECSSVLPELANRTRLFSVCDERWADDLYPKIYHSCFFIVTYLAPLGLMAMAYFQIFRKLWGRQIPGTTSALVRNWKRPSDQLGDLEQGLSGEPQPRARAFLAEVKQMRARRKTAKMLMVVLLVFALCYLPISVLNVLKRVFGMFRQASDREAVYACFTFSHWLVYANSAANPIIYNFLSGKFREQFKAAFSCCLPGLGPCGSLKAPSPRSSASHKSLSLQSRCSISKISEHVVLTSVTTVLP

[3] = target: T2, Orexin/Hypocretin receptor type 1 (Homo sapiens); experiment: Agonist activity at OX1 receptor (unknown origin) expressed in RD-HGA16 cells assessed as calcium mobilization at 10 uM by fluorescence assay; assay type: functional, cell-based
Orexin receptor type 2 = target: T3, Orexin receptor type 2 (Homo sapiens, UniProt O43614); experiment: Antagonist activity at OX2 receptor (unknown origin)
T3 sequence (O43614 whole entry): T1 sequence (whole entry)

Rattus norvegicus [4] = experiment: Antiaddictive activity in Sprague-Dawley rat assessed as reduction of cocaine-induced conditioned place preference at 20 mg/kg, ip administered 10 mins before cocaine challenge measured for 15 mins; assay type: functional, organism-based; set-up: dose 20 mg/kg
Outline: (§1)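 Unbiased two-compartment place conditioning in rats. Pretest 30 min with free access, first 15 min scored. Rats excluded if >75% or <25% of time in one side. Eight alternating conditioning days, 30 min confinement, vehicle on odd days and drug on even days. In the combination group, compound was given 10 min before cocaine 10 mg/kg. Injection volume 1 mL/kg. Preference score = drug-side time on test day minus pretest.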

Rattus norvegicus [5] = experiment: Induction of conditioned place preference in Sprague-Dawley rat at 20 mg/kg, ip measured for 15 mins; assay type: organism-based; set-up: dose 20 mg/kg, route intraperitoneal; settings: in vivo, 0.25 h; outline: as §1

Row | Compound | Ratio (Homo sapiens) | Ke(app) [1] | Ke(app) [2] | Activity [3] | IC50 (Orexin receptor type 2) | Activity (Rattus norvegicus [4]) | Activity (Rattus norvegicus [5])
1 | COc1ccc(CC2c3cc(OC)c(OC)cc3CCN2CC(=O)N[C@@H](C)c2ccccc2)cc1OC (single isomer, unassigned; diastereomer 2) | > 125 | > 10 µM | 80 nM | inactive | – | – | –
2 | CNC(=O)[C@@H](c1ccccc1)N1CCc2cc(OC)c(OC)cc2[C@@H]1CCc1ccc(C(F)(F)F)cc1 [ALMOREXANT] | – | – | – | – | 8.1 µM | – | –
3 | COc1ccc(CC2c3cc(OCC(F)(F)F)c(OC)cc3CCN2CC(=O)NCc2cccnc2)cc1OC (centres undefined) | – | – | 8.5 nM | inactive | – | Active | Non-toxic
